Measured values taken from ChEMBL document CHEMBL1150800, “Multiple-dose escalation study of the safety, pharmacokinetics, and biologic activity of oral AMD070, a selective CXCR4 receptor inhibitor, in human subjects” (Antimicrob Agents Chemother, 2007).
Values after ≈ are worked out from the molar mass of the structure shown.

Columns and labels:
Homo sapiens [1] = assay: AUC ( 0 to infinity) in fasting healthy human at 400 mg, po administered as single dose after 12 hrs; type: ADME, organism-based, Plasma; design: dose 400 mg, time infinity, route oral; conditions: in vivo
In short: (§1)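 Healthy male volunteers, three per cohort, one oral dose after 8-h overnight fast, fasting kept until 1 h post-dose. Plasma sampled predose and at 0.5, 1, 1.5, 2, 3, 4, 6, 8, 12, 16, 20, 24 h. Levels by validated HPLC-MS/MS (liquid-liquid extraction, positive-ion electrospray). Noncompartmental analysis, log-linear trapezoidal AUC, summarized per cohort.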

Homo sapiens [2] = assay: Apparent volume of distribution in fasting healthy human at 400 mg, po administered as single dose after 12 hrs; type: ADME, organism-based; conditions: in vivo; in short: as §1
Homo sapiens [3] = assay: Half life in fasting healthy human at 400 mg, po administered as single dose after 12 hrs; type: ADME, organism-based; conditions: in vivo; in short: as §1
[4] = Tmax in fasting healthy human at 100 mg, po administered every 12 hrs; type: ADME, organism-based; conditions: in vivo
In short: (§2)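 Six healthy male volunteers per cohort received seven oral doses q12h. Morning doses followed an 8-h fast, with fasting continued until 1 h post-dose. After the final dose (72 h after the first), plasma was sampled pre-dose and at 0.5–24 h, and assayed by validated HPLC-MS/MS. Tmax came from individual noncompartmental analysis, summarized per cohort.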

[5] = Cmax in fasting healthy human at 100 mg, po administered every 12 hrs; type: ADME, organism-based; design: dose 100 mg, route oral; conditions: in vivo
In short: (§3)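 Six healthy men per cohort dosed orally q12h for seven doses. Morning doses given after 8-h fast, with fasting until 1 h post-dose. After the final dose (72 h after the first) plasma was sampled predose and 0.5–24 h. Validated HPLC-MS/MS assay. Noncompartmental parameters (log-linear trapezoidal AUC) from all time points, summarized per cohort.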

[6] = Drug level in fasting healthy human at 100 mg, po administered every 12 hrs measured after 72 hrs; type: ADME, organism-based; conditions: in vivo, read-out: Drug uptake; in short: as §3
[7] = Drug level in fasting healthy human at 100 mg, po administered every 12 hrs measured after 84 hrs; type: ADME, organism-based; conditions: in vivo, read-out: Drug uptake; in short: as §3
[8] = AUC (0 to 12 hrs) in fasting healthy human at 100 mg, po administered every 12 hrs measured between 72 to 84 hrs postdose; type: ADME, organism-based; design: dose 100 mg, time < 12 hr, route oral; conditions: plasma; in short: as §3
Homo sapiens [9] = assay: Apparent volume of distribution in fasting healthy human at 100 mg, po administered every 12 hrs; type: ADME, organism-based; conditions: in vivo; in short: as §3
Homo sapiens [10] = assay: Half life in fasting healthy human at 100 mg, po administered every 12 hrs; type: ADME, organism-based; conditions: in vivo; in short: as §3
[11] = Tmax in fasting healthy human at 200 mg, po administered every 12 hrs; type: ADME, organism-based; conditions: in vivo; in short: as §2
[12] = Cmax in fasting healthy human at 200 mg, po administered every 12 hrs; type: ADME, organism-based; design: dose 200 mg, route oral; conditions: in vivo; in short: as §3
[13] = Drug level in fasting healthy human at 200 mg, po administered every 12 hrs measured after 72 hrs; type: ADME, organism-based; conditions: in vivo, read-out: Drug uptake; in short: as §3
[14] = Drug level in fasting healthy human at 200 mg, po administered every 12 hrs measured after 84 hrs; type: ADME, organism-based; conditions: in vivo, read-out: Drug uptake; in short: as §3
Homo sapiens [15] = assay: Apparent volume of distribution in fasting healthy human at 200 mg, po administered every 12 hrs; type: ADME, organism-based; conditions: in vivo; in short: as §3
Homo sapiens [16] = assay: Half life in fasting healthy human at 200 mg, po administered every 12 hrs; type: ADME, organism-based; conditions: in vivo; in short: as §3
[17] = Tmax in fasting healthy human at 400 mg, po administered every 12 hrs; type: ADME, organism-based; conditions: in vivo; in short: as §2
[18] = Cmax in fasting healthy human at 400 mg, po administered every 12 hrs; type: ADME, organism-based; design: dose 400 mg, route oral; conditions: in vivo; in short: as §3
[19] = Drug level in fasting healthy human at 400 mg, po administered every 12 hrs measured after 72 hrs; type: ADME, organism-based; conditions: in vivo, read-out: Drug uptake; in short: as §3
[20] = Drug level in fasting healthy human at 400 mg, po administered every 12 hrs measured after 84 hrs; type: ADME, organism-based; conditions: in vivo, read-out: Drug uptake; in short: as §3
[21] = AUC (0 to 12 hrs) in fasting healthy human at 400 mg, po administered every 12 hrs measured between 72 to 84 hrs postdose; type: ADME, organism-based; design: time < 12 hr, dose 400 mg, route oral; conditions: plasma; in short: as §3
Homo sapiens [22] = assay: Apparent volume of distribution in fasting healthy human at 400 mg, po administered every 12 hrs; type: ADME, organism-based; conditions: in vivo; in short: as §3
Homo sapiens [23] = assay: Half life in fasting healthy human at 400 mg, po administered every 12 hrs; type: ADME, organism-based; conditions: in vivo; in short: as §3
Homo sapiens [24] = assay: Decrease in CD4 cell count in fasting healthy human at 100 mg, po administered every 12 hrs measured after 24 hrs relative to baseline; type: functional; design: scale not given: the % may be the effect or the level left
In short: (§4)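 CD4+ counts drawn before the first dose and at 2, 4, 6, 8 and 24 h after the final (seventh) q12h oral dose in fasting healthy men. Each post-dose value divided by the baseline value to give a ratio. Deviation from no effect tested by Wilcoxon rank sum, dose trend by Jonckheere-Terpstra.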

Homo sapiens [25] = assay: Decrease in CD4 cell count in fasting healthy human at 200 mg, po administered every 12 hrs measured after 24 hrs relative to baseline; type: functional; design: scale not given: the % may be the effect or the level left; in short: as §4
Homo sapiens [26] = assay: Decrease in CD4 cell count in fasting healthy human at 400 mg, po administered every 12 hrs measured after 24 hrs relative to baseline; type: functional; design: scale not given: the % may be the effect or the level left; in short: as §4
Homo sapiens [27] = assay: Induction of leucocytosis in po dosed fasting healthy human assessed as increase in WBC count; type: functional, organism-based
In short: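 Total WBC drawn predose and at 2, 4, 6, 8 and 24 h after oral dosing (single-dose cohorts from 200 mg, and multiple-dose cohorts). Ratio taken to baseline. WBC ratio against plasma concentration at all sampling times (n = 232) fit to an Emax model giving Emax and EC50. Per-subject maximum ratio also fit to dose, AUC0-24 and Cmax.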

[28] = AUC (0 to 12 hrs) in fasting healthy human at 200 mg, po administered every 12 hrs measured between 72 to 84 hrs postdose; type: ADME, organism-based; design: dose 200 mg, time < 12 hr, route oral; conditions: plasma; in short: as §3

With `NCCCCN(Cc1nc2ccccc2[nH]1)[C@H]1CCCc2cccnc21` [MAVORIXAFOR] the AUC (Homo sapiens [1]) was 6716 ng·h/mL, the Vd (Homo sapiens [2]) was 918 L and the t1/2 (Homo sapiens [3]) was 11.2 h. It also gave a Tmax [4] of 1.7 h, a Cmax [5] of 461 ng/mL and a concentration at 72 h [6] of 6.8 ng/mL. It also gave a concentration at 84 h [7] of 12 ng/mL, an AUC at 12 h [8] of 937 ng·h/mL and a Vd (Homo sapiens [9]) of 2663 L. For the same compound, the t1/2 (Homo sapiens [10]) was 15.9 h, the Tmax [11] was 1.8 h and the Cmax [12] was 793 ng/mL. For the same compound, the concentration at 72 h [13] was 31 ng/mL, the concentration at 84 h [14] was 33 ng/mL and the Vd (Homo sapiens [15]) was 1923 L. For the same compound, the t1/2 (Homo sapiens [16]) was 11.2 h, the Tmax [17] was 1.8 h and the Cmax [18] was 2300 ng/mL. For the same compound, the concentration at 72 h [19] was 122 ng/mL, the concentration at 84 h [20] was 137 ng/mL and the AUC at 12 h [21] was 7660 ng·h/mL. For the same compound, the Vd (Homo sapiens [22]) was 966 L, the t1/2 (Homo sapiens [23]) was 12 h and the Activity (Homo sapiens [24]) was 80%. The Activity (Homo sapiens [25]) was 80%, the Activity (Homo sapiens [26]) was 80% and the EC50 (Homo sapiens [27]) was 0.039 µg/mL (≈ 0.112 µM). For the same compound, the AUC at 12 h [28] was 1590 ng·h/mL.
